Legend:
Type in all cases: functional
[1] = tested on: OVCAR-8; assay: Cytotoxicity against human OVCAR8 cells at 10^-6 M after 48 hrs by SRB assay; conditions: OVCAR-8, 48 h, read-out: GI
Method in brief: (§1)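 Second-stage screen in the 60-cell-line human tumor panel at NCI, over a 5-log range (100, 10, 1, 0.1, 0.01 micromolar). Cells were exposed to drug for 48 h and growth was estimated with a sulforhodamine B protein stain. The value is percent growth inhibition at each concentration.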

[2] = tested on: SW-620; assay: Cytotoxicity against human SW620 cells at 10^-5 M after 48 hrs by SRB assay; conditions: SW-620, 48 h, read-out: GI
[3] = tested on: LOX IMVI; assay: Cytotoxicity against human LOXIMVI cells at 10^-6 M after 48 hrs by SRB assay; conditions: read-out: GI
Method in brief: (§2)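 Run in the NCI 60-cell-line screen after a three-line prescreen. Cells got a 48 h drug exposure; viability/growth was estimated with the sulforhodamine B protein assay. Growth inhibition (I%) was recorded at 100, 10, 1, 0.1 and 0.01 micromolar. Percent growth is relative to untreated control cells, and negative values indicate cell kill.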

[4] = tested on: COLO 205; assay: Cytotoxicity against human COLO205 cells at 10^-5 M after 48 hrs by SRB assay; conditions: COLO 205, 48 h, read-out: GI
Method in brief: (§3)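 Run by NCI on its 60-line human tumor cell panel, after a three-cell-line prescreen. Cells were exposed to drug for 48 h over a 5-log range: 100, 10, 1, 0.1 and 0.01 micromolar. Growth was estimated by sulforhodamine B (SRB) protein staining. Percent growth inhibition (I%) was recorded at each concentration relative to untreated control cells.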

[5] = tested on: NCI-H226; assay: Cytotoxicity against human NCI-H226 cells at 10^-5 M after 48 hrs by SRB assay; conditions: NCI-H226, 48 h, read-out: GI; method in brief: as §2
[6] = tested on: HOP-92; assay: Cytotoxicity against human HOP92 cells at 10^-5 M after 48 hrs by SRB assay; conditions: HOP-92, 48 h, read-out: GI; method in brief: as §3
[7] = tested on: NCI-H322M; assay: Cytotoxicity against human NCI-H322M cells at 10^-6 M after 48 hrs by SRB assay; conditions: read-out: GI; method in brief: as §2
[8] = tested on: IGROV-1; assay: Cytotoxicity against human IGROV1 cells at 10^-6 M after 48 hrs by SRB assay; conditions: IGROV-1, 48 h, read-out: GI; method in brief: as §2
[9] = tested on: SK-OV-3; assay: Cytotoxicity against human SKOV3 cells at 10^-6 M after 48 hrs by SRB assay; conditions: SK-OV-3, 48 h, read-out: GI; method in brief: as §1
[10] = tested on: SN12C; assay: Cytotoxicity against human SN12C cells at 10^-6 M after 48 hrs by SRB assay; conditions: read-out: GI
[11] = tested on: CAKI-1; assay: Cytotoxicity against human Caki1 cells at 10^-6 M after 48 hrs by SRB assay; conditions: CAKI-1, 48 h, read-out: GI; method in brief: as §3
[12] = tested on: SK-MEL-2; assay: Cytotoxicity against human SK-MEL-2 cells at 10^-6 M after 48 hrs by SRB assay; conditions: SK-MEL-2, 48 h, read-out: GI; method in brief: as §1
[13] = tested on: OVCAR-3; assay: Cytotoxicity against human OVCAR3 cells at 10^-6 M after 48 hrs by SRB assay; conditions: OVCAR-3, 48 h, read-out: GI; method in brief: as §2
[14] = tested on: HT-29; assay: Cytotoxicity against human HT-29 cells at 10^-5 M after 48 hrs by SRB assay; conditions: HT-29, 48 h, read-out: GI; method in brief: as §3
[15] = tested on: U-251; assay: Cytotoxicity against human U251 cells at 10^-6 M after 48 hrs by SRB assay; conditions: U-251, 48 h, read-out: GI
[16] = tested on: UACC-62; assay: Cytotoxicity against human UACC62 cells at 10^-5 M after 48 hrs by SRB assay; conditions: UACC-62, 48 h, read-out: GI
[17] = tested on: NCI-H226; assay: Cytotoxicity against human NCI-H226 cells at 10^-6 M after 48 hrs by SRB assay; conditions: NCI-H226, 48 h, read-out: GI; method in brief: as §2
[18] = tested on: KM12; assay: Cytotoxicity against human KM12 cells at 10^-5 M after 48 hrs by SRB assay; conditions: KM12, 48 h, read-out: GI; method in brief: as §2
[19] = Cytotoxicity against human OVCAR5 cells at 10^-5 M after 48 hrs by SRB assay; conditions: OVCAR-5, 48 h, read-out: GI; method in brief: as §1
[20] = tested on: DU-145; assay: Cytotoxicity against human DU145 cells at 10^-6 M after 48 hrs by SRB assay; conditions: DU-145, 48 h, read-out: GI; method in brief: as §3
[21] = Cytotoxicity against human UACC257 cells at 10^-5 M after 48 hrs by SRB assay; conditions: UACC-257, 48 h, read-out: GI
[22] = tested on: OVCAR-8; assay: Cytotoxicity against human OVCAR8 cells at 10^-5 M after 48 hrs by SRB assay; conditions: OVCAR-8, 48 h, read-out: GI; method in brief: as §1
[23] = tested on: T47D; assay: Cytotoxicity against human T47D cells at 10^-5 M after 48 hrs by SRB assay; conditions: read-out: GI
[24] = Cytotoxicity against human OVCAR4 cells at 10^-6 M after 48 hrs by SRB assay; conditions: OVCAR-4, 48 h, read-out: GI; method in brief: as §1
[25] = tested on: CAKI-1; assay: Cytotoxicity against human Caki1 cells at 10^-5 M after 48 hrs by SRB assay; conditions: CAKI-1, 48 h, read-out: GI; method in brief: as §3
[26] = tested on: MDA-MB-435; assay: Cytotoxicity against human MDA-MB-435 cells at 10^-6 M after 48 hrs by SRB assay; conditions: MDA-MB-435, 48 h, read-out: GI; method in brief: as §2
[27] = tested on: CCRF-CEM; assay: Cytotoxicity against human CCRF-CEM cells at 10^-6 M after 48 hrs by SRB assay; conditions: read-out: GI; method in brief: as §3
[28] = tested on: TK-10; assay: Cytotoxicity against human TK10 cells at 10^-5 M after 48 hrs by SRB assay; conditions: TK-10, 48 h, read-out: GI
[29] = tested on: MDA-MB-435; assay: Cytotoxicity against human MDA-MB-435 cells at 10^-5 M after 48 hrs by SRB assay; conditions: MDA-MB-435, 48 h, read-out: GI; method in brief: as §2
[30] = tested on: DU-145; assay: Cytotoxicity against human DU145 cells at 10^-5 M after 48 hrs by SRB assay; conditions: DU-145, 48 h, read-out: GI; method in brief: as §3
[31] = Cytotoxicity against human EKVX cells at 10^-5 M after 48 hrs by SRB assay; conditions: read-out: GI; method in brief: as §3
[32] = tested on: SN12C; assay: Cytotoxicity against human SN12C cells at 10^-5 M after 48 hrs by SRB assay; conditions: read-out: GI
[33] = Cytotoxicity against human UACC257 cells at 10^-6 M after 48 hrs by SRB assay; conditions: UACC-257, 48 h, read-out: GI
[34] = tested on: HCT-116; assay: Cytotoxicity against human HCT116 cells at 10^-5 M after 48 hrs by SRB assay; conditions: HCT-116, 48 h, read-out: GI; method in brief: as §3
[35] = tested on: T47D; assay: Cytotoxicity against human T47D cells at 10^-6 M after 48 hrs by SRB assay; conditions: read-out: GI
[36] = tested on: SF-539; assay: Cytotoxicity against human SF539 cells at 10^-6 M after 48 hrs by SRB assay; conditions: SF-539, 48 h, read-out: GI; method in brief: as §1
[37] = tested on: MDA-MB-231; assay: Cytotoxicity against human MDA-MB-231 cells at 10^-6 M after 48 hrs by SRB assay; conditions: MDA-MB-231, 48 h, read-out: GI; method in brief: as §2
[38] = tested on: RPMI-8226; assay: Cytotoxicity against human RPMI8226 cells at 10^-6 M after 48 hrs by SRB assay; conditions: RPMI-8226, 48 h, read-out: GI; method in brief: as §1

Row | SMILES | inhibition of growth at 1 µM [1] [%] | inhibition of growth at 10 µM [2] [%] | inhibition of growth at 1 µM [3] [%] | inhibition of growth at 10 µM [4] [%] | inhibition of growth at 10 µM [5] [%] | inhibition of growth at 10 µM [6] [%] | inhibition of growth at 1 µM [7] [%] | inhibition of growth at 1 µM [8] [%] | inhibition of growth at 1 µM [9] [%] | inhibition of growth at 1 µM [10] [%] | inhibition of growth at 1 µM [11] [%] | inhibition of growth at 1 µM [12] [%] | inhibition of growth at 1 µM [13] [%] | inhibition of growth at 10 µM [14] [%] | inhibition of growth at 1 µM [15] [%] | inhibition of growth at 10 µM [16] [%] | inhibition of growth at 1 µM [17] [%] | inhibition of growth at 10 µM [18] [%] | inhibition of growth at 10 µM [19] [%] | inhibition of growth at 1 µM [20] [%] | other results
1 | C#CCN(Cc1nc2cc(C(F)(F)F)ccc2nc1-c1ccccc1)c1ccc(C)cc1 | < 40 | 82 | < 40 | 164 | 91 | < 40 | < 40 | < 40 | < 40 | < 40 | < 40 | 41 | 62 | 99 | < 40 | 91 | < 40 | 137 | 71 | < 40 | inhibition of growth at 10 µM [21]: < 40%; inhibition of growth at 10 µM [22]: 62%; inhibition of growth at 10 µM [23]: 78%; inhibition of growth at 1 µM [24]: < 40%; inhibition of growth at 10 µM [25]: 82%; inhibition of growth at 1 µM [26]: 104%; inhibition of growth at 1 µM [27]: < 40%; inhibition of growth at 10 µM [28]: 54%; inhibition of growth at 10 µM [29]: 147%; inhibition of growth at 10 µM [30]: < 40%; inhibition of growth at 10 µM [31]: < 40%; inhibition of growth at 10 µM [32]: 80%; inhibition of growth at 1 µM [33]: < 40%; inhibition of growth at 10 µM [34]: 79%; inhibition of growth at 1 µM [35]: 90%; inhibition of growth at 1 µM [36]: < 40%; inhibition of growth at 1 µM [37]: < 40%; inhibition of growth at 1 µM [38]: < 40%
2 | CCN(Cc1nc2cc(C(F)(F)F)ccc2nc1-c1ccccc1)c1ccc(OC)c(OC)c1 | 45 | 18 | < 40 | < 40 | 32 | 21 | < 40 | < 40 | < 40 | < 40 | 19 | < 40 | 25 | 40 | < 40 | 24 | 17 | < 40 | < 40 | < 40 | inhibition of growth at 10 µM [21]: 146%; inhibition of growth at 10 µM [22]: 72%; inhibition of growth at 10 µM [23]: 24%; inhibition of growth at 1 µM [24]: < 40%; inhibition of growth at 10 µM [25]: 29%; inhibition of growth at 1 µM [26]: < 40%; inhibition of growth at 1 µM [27]: < 40%; inhibition of growth at 10 µM [28]: < 40%; inhibition of growth at 10 µM [29]: 14%; inhibition of growth at 10 µM [30]: 26%; inhibition of growth at 10 µM [31]: 23%; inhibition of growth at 10 µM [32]: 21%; inhibition of growth at 1 µM [33]: 104%; inhibition of growth at 10 µM [34]: 43%; inhibition of growth at 1 µM [35]: < 40%; inhibition of growth at 1 µM [36]: < 40%; inhibition of growth at 1 µM [37]: < 40%; inhibition of growth at 1 µM [38]: < 40%

Source: ChEMBL document CHEMBL3120154, “2-[N-Alkyl(R-phenyl)-aminomethyl]-3-phenyl-7-trifluoromethylquinoxalines as anticancer agents inhibitors of folate enzymes” (Eur J Med Chem, 2014)
